ChEMBL document CHEMBL2321777, “Selective mGAT2 (BGT-1) GABA uptake inhibitors: design, synthesis, and pharmacological characterization” (J Med Chem, 2013)

How the values were obtained:
GABA transporter 4 = target: T1, GABA transporter 4 (Mus musculus, UniProt P31650); experiment: Inhibition of [3H]GABA uptake at mouse GAT4 expressed in HEK293 cells after 3 mins by scintillation counting analysis; type: cell-based
T1 sequence (P31650 whole entry): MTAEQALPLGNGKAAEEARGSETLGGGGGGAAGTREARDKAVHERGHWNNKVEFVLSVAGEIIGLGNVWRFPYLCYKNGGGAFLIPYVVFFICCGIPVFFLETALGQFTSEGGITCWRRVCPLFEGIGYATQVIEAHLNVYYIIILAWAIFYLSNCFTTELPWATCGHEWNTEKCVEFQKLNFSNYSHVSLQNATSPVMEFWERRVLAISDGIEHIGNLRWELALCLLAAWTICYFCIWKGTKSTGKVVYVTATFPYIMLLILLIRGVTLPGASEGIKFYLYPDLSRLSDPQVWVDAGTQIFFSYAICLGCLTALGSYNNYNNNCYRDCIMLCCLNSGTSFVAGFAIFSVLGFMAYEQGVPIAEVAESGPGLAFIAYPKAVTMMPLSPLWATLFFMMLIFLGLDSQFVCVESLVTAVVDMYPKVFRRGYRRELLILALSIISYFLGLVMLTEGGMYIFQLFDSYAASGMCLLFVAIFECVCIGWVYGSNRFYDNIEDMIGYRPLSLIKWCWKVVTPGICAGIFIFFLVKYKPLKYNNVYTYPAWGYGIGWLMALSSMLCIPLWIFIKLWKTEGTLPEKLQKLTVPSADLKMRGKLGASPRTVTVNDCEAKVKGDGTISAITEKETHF
How it was run: (§1)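 Uptake measured in primary mouse cortical astrocyte or neuron cultures, or in cells stably overexpressing the respective recombinant mGAT. Cells were incubated at 37 °C in phosphate-buffered saline with [3H]GABA (1 μCi/mL), 1 μM GABA and increasing inhibitor concentrations. After 3 min, uptake was stopped by automated washing. Cells were solubilized in scintillant, radioactivity was counted, and inhibition curves were analyzed.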

GABA transporter 2 = target: T2, GABA transporter 2 (Mus musculus, UniProt P31651); experiment: Inhibition of [3H]GABA uptake at mouse GAT2 expressed in HEK293 cells after 3 mins by scintillation counting analysis; type: cell-based; how it was run: as §1
T2 sequence (P31651 whole entry): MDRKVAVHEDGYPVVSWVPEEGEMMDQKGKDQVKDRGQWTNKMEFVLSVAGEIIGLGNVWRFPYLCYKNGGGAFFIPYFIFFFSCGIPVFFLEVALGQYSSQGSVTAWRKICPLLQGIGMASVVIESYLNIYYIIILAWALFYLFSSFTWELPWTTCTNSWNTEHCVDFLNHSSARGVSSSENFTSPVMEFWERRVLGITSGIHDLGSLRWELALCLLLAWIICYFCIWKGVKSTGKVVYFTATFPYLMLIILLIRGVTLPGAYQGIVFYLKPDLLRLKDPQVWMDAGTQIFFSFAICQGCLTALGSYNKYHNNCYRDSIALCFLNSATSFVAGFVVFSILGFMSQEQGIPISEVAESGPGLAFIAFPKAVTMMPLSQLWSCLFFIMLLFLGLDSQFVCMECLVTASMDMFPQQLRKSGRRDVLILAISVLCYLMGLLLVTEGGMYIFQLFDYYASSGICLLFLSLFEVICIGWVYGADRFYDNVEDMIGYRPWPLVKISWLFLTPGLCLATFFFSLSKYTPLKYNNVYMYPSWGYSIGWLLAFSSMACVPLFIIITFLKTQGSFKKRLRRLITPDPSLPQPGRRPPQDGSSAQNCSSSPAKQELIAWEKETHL

GABA transporter 3 = target: T3, GABA transporter 3 (Mus musculus, UniProt P31649); experiment: Inhibition of [3H]GABA uptake at mouse GAT3 expressed in HEK293 cells after 3 mins by scintillation counting analysis; type: cell-based; how it was run: as §1
T3 sequence (P31649 whole entry): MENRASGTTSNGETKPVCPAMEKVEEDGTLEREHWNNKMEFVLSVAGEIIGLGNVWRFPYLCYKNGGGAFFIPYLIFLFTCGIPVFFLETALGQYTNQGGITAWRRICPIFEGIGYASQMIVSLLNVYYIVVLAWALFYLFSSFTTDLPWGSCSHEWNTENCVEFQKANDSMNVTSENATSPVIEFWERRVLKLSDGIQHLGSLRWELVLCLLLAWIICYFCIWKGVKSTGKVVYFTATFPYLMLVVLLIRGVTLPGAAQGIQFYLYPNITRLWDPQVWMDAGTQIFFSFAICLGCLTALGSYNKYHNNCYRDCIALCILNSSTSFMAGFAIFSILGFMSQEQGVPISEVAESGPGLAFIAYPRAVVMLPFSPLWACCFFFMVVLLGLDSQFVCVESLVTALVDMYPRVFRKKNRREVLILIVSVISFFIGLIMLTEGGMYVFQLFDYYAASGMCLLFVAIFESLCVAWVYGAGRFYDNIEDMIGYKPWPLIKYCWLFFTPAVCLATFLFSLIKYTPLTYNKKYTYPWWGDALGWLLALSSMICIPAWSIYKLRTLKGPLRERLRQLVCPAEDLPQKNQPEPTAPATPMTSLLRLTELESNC

[1] = target: Sodium- and chloride-dependent GABA transporter 1 (Mus musculus, UniProt P31648); experiment: Inhibition of [3H]GABA uptake at mouse GAT1 expressed in HEK293 cells after 3 mins by scintillation counting analysis; type: cell-based; how it was run: as §1
[2] = target: GABA transporter (Mus musculus); experiment: Inhibition of [3H]GABA uptake in mouse neurons after 3 mins by scintillation counting analysis
[3] = target: GABA transporter (Mus musculus); experiment: Inhibition of [3H]GABA uptake in mouse astrocytes after 3 mins by scintillation counting analysis
Mus musculus [4] = experiment: Anticonvulsant activity in ip dosed audiogenic seizure susceptible Frings mouse model after 15 mins; type: functional
Mus musculus [5] = experiment: Anticonvulsant activity in ip dosed audiogenic seizure susceptible Frings mouse model after 60 mins; type: functional; conditions: 1 h

## CNC1CCCc2onc(O)c21 (centres undefined)
GABA transporter 4; read-out: IC50
  IC50: > 3000 µM
GABA transporter 2
  IC50: > 3000 µM
GABA transporter 3; read-out: IC50
  IC50: > 3000 µM
[1]
  IC50: 450 µM
[2]
  IC50: 405 µM
[3]
  IC50: 48 µM

## Cc1ccsc1C(=CCCN(C)C1CCCc2o[nH]c(=O)c21)c1sccc1C (centres undefined)
GABA transporter 4; read-out: IC50
  IC50: > 300 µM
GABA transporter 3; read-out: IC50
  IC50: > 300 µM
[1]
  IC50: 7 µM

## Cc1ccsc1C(=CCCN(C)C1C2C=CC(C2)C1C(=O)O)c1sccc1C (centres undefined)
GABA transporter 4; read-out: IC50
  IC50: > 300 µM
GABA transporter 2
  IC50: 144 µM
GABA transporter 3; read-out: IC50
  IC50: > 300 µM
[1]
  IC50: 40 µM

## Cc1ccsc1C(=CCCN(C)C1CCC=C1C(=O)O)c1sccc1C (centres undefined)
GABA transporter 4; read-out: IC50
  IC50: > 300 µM
GABA transporter 2
  IC50: 50 µM
GABA transporter 3; read-out: IC50
  IC50: > 300 µM
[1]
  IC50: 17 µM

## Cc1ccsc1C(=CCCN(C)C1CCCC=C1C(=O)O)c1sccc1C (centres undefined)
Mus musculus [4]
  ED50: 20.4 mg/kg
GABA transporter 4; read-out: IC50
  IC50: 286 µM
GABA transporter 4; read-out: pIC50 (converted)
  IC50: 3470 µM
GABA transporter 2
  IC50: 45 µM
GABA transporter 3; read-out: IC50
  IC50: > 300 µM
[1]
  IC50: 307 µM

## CNC1C2C=CC(C2)C1C(=O)O (centres undefined)
GABA transporter 4; read-out: IC50
  IC50: > 500 µM
GABA transporter 3; read-out: IC50
  IC50: > 500 µM
[1]
  IC50: > 500 µM

## CNC1CCCC=C1C(=O)O (centres undefined)
GABA transporter 4; read-out: IC50
  IC50: > 1000 µM
GABA transporter 3; read-out: IC50
  IC50: > 1000 µM
[1]
  IC50: 423 µM

## Cc1ccsc1C(=CCCN(C)[C@@H]1CCCC[C@@H]1C(=O)O)c1sccc1C (relative stereo)
GABA transporter 4; read-out: IC50
  IC50: > 300 µM
GABA transporter 2
  IC50: 50 µM
GABA transporter 3; read-out: IC50
  IC50: 281 µM
GABA transporter 3; read-out: pIC50 (converted)
  IC50: 3550 µM
[1]
  IC50: > 300 µM

## CN[C@@H]1CCCC[C@H]1C(=O)O (relative stereo)
GABA transporter 4; read-out: IC50
  IC50: > 3000 µM
GABA transporter 2
  IC50: > 3000 µM
GABA transporter 3; read-out: IC50
  IC50: > 3000 µM
[1]
  IC50: > 3000 µM
[2]
  IC50: > 300 µM
[3]
  IC50: > 300 µM

## CN[C@H]1CCCC[C@H]1C(=O)O (relative stereo)
GABA transporter 4; read-out: IC50
  IC50: > 3000 µM
GABA transporter 2
  IC50: > 3000 µM
GABA transporter 3; read-out: IC50
  IC50: > 3000 µM
[1]
  IC50: > 3000 µM
[2]
  IC50: > 300 µM
[3]
  IC50: > 300 µM

## Cc1ccsc1C(=CCCN(C)[C@H]1CCCC[C@@H]1C(=O)O)c1sccc1C (relative stereo)
GABA transporter 4; read-out: IC50
  IC50: > 300 µM
GABA transporter 2
  IC50: 36 µM
GABA transporter 3; read-out: IC50
  IC50: > 300 µM
[1]
  IC50: 273 µM

## Cc1ccsc1C(=CCCN1CCC[C@@H](C(=O)O)C1)c1sccc1C [TIAGABINE]
Mus musculus [5]
  ED50: 1.1 mg/kg
GABA transporter 4; read-out: IC50
  IC50: 800 µM
GABA transporter 3; read-out: IC50
  IC50: > 300 µM
[1]
  IC50: 0.8 µM
